Experimental findings from article PMC8897028 (Acta Pharmaceutica Sinica. B, 2021) are described below.

Numbering of substitutions follows the chain as printed.

For experiment [1], the target named is T1, mTRPV3 L669A (Mus musculus, UniProt Q8K424, L669A).
T1 sequence (Q8K424 1-791 L669A): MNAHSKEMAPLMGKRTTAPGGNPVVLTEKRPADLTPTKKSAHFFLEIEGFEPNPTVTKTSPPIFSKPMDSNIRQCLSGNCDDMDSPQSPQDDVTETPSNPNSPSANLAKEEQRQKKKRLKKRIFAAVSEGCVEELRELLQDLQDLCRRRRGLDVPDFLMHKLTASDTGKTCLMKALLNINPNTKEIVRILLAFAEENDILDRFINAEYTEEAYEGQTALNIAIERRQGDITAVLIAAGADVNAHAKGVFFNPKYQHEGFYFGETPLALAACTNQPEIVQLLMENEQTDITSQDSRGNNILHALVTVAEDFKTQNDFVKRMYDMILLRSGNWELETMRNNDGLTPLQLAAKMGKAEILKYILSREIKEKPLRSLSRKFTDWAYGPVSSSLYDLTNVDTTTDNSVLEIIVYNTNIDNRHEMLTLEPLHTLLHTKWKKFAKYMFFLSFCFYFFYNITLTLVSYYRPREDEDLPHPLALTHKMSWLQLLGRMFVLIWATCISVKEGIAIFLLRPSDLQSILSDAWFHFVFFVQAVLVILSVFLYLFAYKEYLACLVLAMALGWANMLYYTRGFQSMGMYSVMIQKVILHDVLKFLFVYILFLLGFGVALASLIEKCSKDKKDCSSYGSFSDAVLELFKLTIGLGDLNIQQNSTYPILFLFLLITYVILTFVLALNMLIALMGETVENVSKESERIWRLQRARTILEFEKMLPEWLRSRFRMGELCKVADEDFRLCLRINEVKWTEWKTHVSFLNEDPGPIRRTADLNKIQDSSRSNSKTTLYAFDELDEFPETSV
In words: whole-cell patch-clamp of mTRPV3 L669A mutant in HEK293 cells. It is filed as cell-based. The following applies: compound 50 μmol/L; 2-APB; compared with WT mTRPV3. In a few lines: (§1)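 Mouse Trpv3 point mutants were made by site-directed mutagenesis, sequence-verified, and transiently expressed in HEK293 cells alongside wild-type mTRPV3. Whole-cell ramp recordings (−100 to +100 mV, 500 ms, holding 0 mV) were made at 22–24 °C. Currents were activated by 2-APB, and inhibition by 50 μmol/L test compound in the presence of 2-APB was compared with wild type; n = 3–8.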
For orientation: In patch-clamp work, channel activity is measured electrically.

For experiment [2], the target named is T2, mTRPV3 V662A (Mus musculus, UniProt Q8K424, V662A).
T2 sequence (Q8K424 1-791 V662A): T1 sequence (Q8K424 1-791 L669A) with V662A, A669L
In words: whole-cell patch-clamp of mTRPV3 V662A mutant in HEK293 cells. It is filed as cell-based. The conditions noted are these: compound 50 μmol/L; 2-APB; compared with WT mTRPV3. The procedure, abridged: as §1

The target in experiment [3] is T3, hTRPV3 (Homo sapiens, UniProt Q8NET8).
T3 sequence (Q8NET8 1-790): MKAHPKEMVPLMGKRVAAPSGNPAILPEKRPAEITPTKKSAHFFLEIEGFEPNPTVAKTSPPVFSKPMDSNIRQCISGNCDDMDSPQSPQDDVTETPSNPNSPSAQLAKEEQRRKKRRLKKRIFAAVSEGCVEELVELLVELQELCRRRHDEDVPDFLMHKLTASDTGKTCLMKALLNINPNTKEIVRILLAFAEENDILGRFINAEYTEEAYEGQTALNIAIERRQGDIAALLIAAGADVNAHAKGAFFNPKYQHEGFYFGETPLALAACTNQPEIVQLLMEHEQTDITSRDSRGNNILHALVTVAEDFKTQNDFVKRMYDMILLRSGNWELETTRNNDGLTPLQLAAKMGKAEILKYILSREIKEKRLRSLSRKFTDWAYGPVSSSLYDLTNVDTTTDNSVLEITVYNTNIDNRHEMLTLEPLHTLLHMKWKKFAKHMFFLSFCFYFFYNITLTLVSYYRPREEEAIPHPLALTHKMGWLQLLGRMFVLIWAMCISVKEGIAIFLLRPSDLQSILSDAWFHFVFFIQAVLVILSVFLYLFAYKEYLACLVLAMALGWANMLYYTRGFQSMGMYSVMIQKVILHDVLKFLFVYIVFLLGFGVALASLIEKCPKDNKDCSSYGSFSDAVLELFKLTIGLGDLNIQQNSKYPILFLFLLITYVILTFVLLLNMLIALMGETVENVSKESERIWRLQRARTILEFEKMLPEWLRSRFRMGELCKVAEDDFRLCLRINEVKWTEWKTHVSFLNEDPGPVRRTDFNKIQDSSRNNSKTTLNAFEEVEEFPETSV
In words: inside-out single-channel recordings of HEK293 cells overexpressing hTRPV3. It is filed as biochemical. The conditions noted are these: for channel open probability: compound 100 μmol/L in the presence of carvacrol 300 μmol/L, from 26.9 ± 5.5%, +80 mV, n = 4; for effect on ion permeation or single-channel conductance: single-channel level. In a few lines:
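Inside-out patches from EGFP-identified HEK293 cells, 18 h after hTRPV3 transfection, used 6–10 MΩ pipettes. Patches were held at 0 mV, then stepped to +80 mV. Currents were sampled at 10 kHz, filtered at 2.9 kHz, at 22–24 °C. All-points histograms were Gaussian-fitted for conductance and mean open probability; n = 4.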

Regarding `O=C(/C=C/c1ccc(O)c(O)c1)O[C@@H]1C[C@](O)(C(=O)O)C[C@@H](OC(=O)/C=C/c2ccc(O)c(O)c2)[C@H]1O` [IAA, isochlorogenic acid A], in experiment [1], the “effect of mutation on compound-induced inhibition of mTRPV3 currents” value was “no obvious effect”. Besides, the “effect of mutation on compound-induced inhibition of mTRPV3 currents” value in experiment [2] is given as “no obvious effect”. Further, in experiment [3], the channel open probability is listed as 3.7 ± 1.2% and the “effect on ion permeation or single-channel conductance” value was “no effect”.

For `O=C(/C=C/c1ccc(O)c(O)c1)O[C@@H]1[C@H](O)C[C@@](O)(C(=O)O)C[C@H]1OC(=O)/C=C/c1ccc(O)c(O)c1` [IAB, isochlorogenic acid B], the “effect of mutation on compound-induced inhibition of mTRPV3 currents” value in experiment [1] and in experiment [2] was “no obvious effect” throughout. Further, the channel open probability in experiment [3] was found to be 3.2 ± 1.1%. Moreover, in experiment [3], the “effect on ion permeation or single-channel conductance” value is reported as “no effect”.
